Holding throughout (format): cell-based
One data set deals with HIV-1 (IIIB strain). In words: MT-4 antiviral cytoprotection assay, five-day multi-cycle, wild type HIV-1. The following applies: for SI (selectivity index): CC50/EC50 ratio, MT-4; for SI (selectivity index) / anti-HIV activity in words: wild type; for anti-HIV activity in words: MT-4 cells. A digest of the protocol: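 MT-4 cells were pre-infected with a fresh 1:250 dilution of concentrated HIV-1 IIIB stock, or mock-infected for cytotoxicity. Test compound was serially diluted 1:3 in DMSO, then 200-fold into RPMI with 10% FBS and 1% P/S. Controls were no-drug and 5 µM AZT. After 5 days at 37°C, viability was read by CellTiter-Glo luminescence. EC50/CC50 were taken as 50% signal decrease from sigmoidal fits; SI = CC50/EC50.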

A further data set is described as follows: MT-4 cytotoxicity assay. The note with it: human, MT-4 cells (mock-infected), CC50, MT-4 cell line, n = 3.
Data set [1] concerns HIV-1 encoding RT mutation Y181C. As to the kind of experiment: MT-4 antiviral assay against HIV-1 encoding RT mutation Y181C. The following applies: Human immunodeficiency virus 1, MT4, read-out: EC50 Y181C.
Data set [2] deals with HIV-1 encoding RT mutation K103N. In words: MT-4 antiviral assay against HIV-1 encoding RT mutation K103N. The note with it: Human immunodeficiency virus 1, MT4, read-out: EC50 K103N.
A further data set concerns MT-4 cells. In words: MT-4 cytotoxicity assay. The following applies: MT-4 cell line, n = 3.
The mark [3] stands for this setting: Human immunodeficiency virus 1, IIIB, MT4, read-out: EC50 w.t.

Where two headings read alike, the source gives them in different places.

A word on the EC50: it is the concentration giving half of the maximal effect. By CC50 is commonly meant the concentration that lowers cell viability or growth by half. Lower therefore signals greater toxicity to the cells. With `N#Cc1ccc(Nc2nc(Cl)cc(Oc3c(F)cc(F)cc3F)n2)cc1` [Compound 28, 4-((4-chloro-6–(2,4,6-trifluorophenoxy)pyrimidin-2-yl)amino)benzonitrile], the “SI (selectivity index)” value in the data set with HIV-1 (IIIB strain) came out at 264. For the same molecule, the half-maximal effective concentration (EC50) in the data set with HIV-1 (IIIB strain) (setting [3]) was 53 nM; in data set [1] it was 2530 nM; in data set [2], 657 nM. The midpoint of cytotoxicity in “MT-4 cytotoxicity assay”, the CC50 at 5 days, lay at 14 µM.

Turning to `COc1cc(F)c(Oc2cc(OC)nc(Nc3ccc(C#N)cc3)n2)c(F)c1` [Compound 31, 4-((4–(2,6-difluoro-4-methoxyphenoxy)-6-methoxypyrimidin-2-yl)amino)benzonitrile], the “SI (selectivity index)” value with HIV-1 (IIIB strain) turned out to be 832. The half-maximal effective concentration (EC50) in the data set with HIV-1 (IIIB strain) (setting [3]) worked out at 19 nM; in data set [1], 4370 nM; in data set [2] it was 444 nM. Moreover, the midpoint of cytotoxicity in “MT-4 cytotoxicity assay”, the CC50 at 5 days, lay at 15.8 µM.

Consider `COc1cc(F)c(Nc2cc(Cl)nc(Nc3ccc(C#N)cc3)n2)c(F)c1` [Compound 29, 4-((4-chloro-6-((2,6-difluoro-4-methoxyphenyl)amino)pyrimidin-2-yl)amino)benzonitrile], for which, in the data set on HIV-1 (IIIB strain), the “SI (selectivity index)” value was found to be 2667. In addition, the concentration for a half-maximal effect (EC50) was found to be 6 nM in the data set on HIV-1 (IIIB strain) (setting [3]), 651 nM in data set [1] and 204 nM in data set [2]. Also, in the data set “MT-4 cytotoxicity assay”, the midpoint of cytotoxicity, the CC50 at 5 days, lay at 16 µM.

As for `Cc1cc(C#N)cc(C)c1Oc1nc(Nc2ccc(C#N)cc2)nc(N)c1Br` [ETR, etravirine, reference compound], the “SI (selectivity index)” value with HIV-1 (IIIB strain) was found to be 2940. For the same molecule, the EC50 in the data set with HIV-1 (IIIB strain) (setting [3]) was 2 nM; in data set [1], 12 nM; in data set [2], 2 nM. This molecule showed a CC50 at 5 days in “MT-4 cytotoxicity assay” of 5.88 µM.

In the case of `N#Cc1ccc(Nc2cc(N)nc(C(=O)c3c(F)cc(F)cc3F)n2)cc1` [Compound 12, 4-((6-amino-2–(2,4,6-trifluorobenzoyl)pyrimidin-4-yl)amino)benzonitrile], in the data set with HIV-1 (IIIB strain), the “SI (selectivity index)” value is listed as 24.3 and the “anti-HIV activity in words” value was “micromolar range”. In the data set with HIV-1 (IIIB strain) (setting [3]), the EC50 stood at 1730 nM. In addition, it took 42 µM to reach half-maximal cytotoxicity in the data set “MT-4 cytotoxicity assay” (CC50 at 5 days).

In the case of `COc1cc(F)c(Oc2cc(N)nc(Nc3ccc(C#N)cc3)n2)c(F)c1` [Compound 35, 4-((4-amino-6–(2,6-difluoro-4-methoxyphenoxy)pyrimidin-2-yl)amino)benzonitrile], in the data set on HIV-1 (IIIB strain), the “SI (selectivity index)” value is reported as 10,850. Further, the EC50 came out at 2 nM in the data set with HIV-1 (IIIB strain) (setting [3]), 637 nM in data set [1] and 36 nM in data set [2]. Further, the CC50 at 5 days in the data set “MT-4 cytotoxicity assay” came to 21.7 µM.

In the case of `N#Cc1ccc(Nc2nc(N)cc(Nc3c(F)cc(F)cc3F)n2)cc1` [Compound 38, 4-((4-amino-6-((2,4,6-trifluorophenyl)amino)pyrimidin-2-yl)amino)benzonitrile], the “SI (selectivity index)” value in the data set with HIV-1 (IIIB strain) is 1289. Besides, the EC50 worked out at 27 nM in the data set with HIV-1 (IIIB strain) (setting [3]), 13700 nM in data set [1] and 1650 nM in data set [2]. Further, the cytotoxic concentration (CC50) at 5 days in “MT-4 cytotoxicity assay” came out at 34.8 µM.

Turning to `N#Cc1ccc(Nc2nc(N)cc(Oc3c(F)cc(F)cc3F)n2)cc1` [Compound 36, 4-((4-amino-6–(2,4,6-trifluorophenoxy)pyrimidin-2-yl)amino)benzonitrile], the “SI (selectivity index)” value in the data set on HIV-1 (IIIB strain) is 293. For the same molecule, the EC50 stood at 67 nM with HIV-1 (IIIB strain) (setting [3]), 6660 nM in data set [1] and 67 nM in data set [2]. Besides, the 50% cytotoxic concentration (CC50) at 5 days in the data set “MT-4 cytotoxicity assay” was determined as 19.6 µM.

Consider `COc1cc(F)c(C(=O)c2nc(N)cc(Nc3ccc(C#N)cc3)n2)c(F)c1` [Compound 11, 4-((6-amino-2–(2,6-difluoro-4-methoxybenzoyl)pyrimidin-4-yl)amino)benzonitrile], for which, in the data set on HIV-1 (IIIB strain), the “SI (selectivity index)” value is listed as 7.14 and the “anti-HIV activity in words” value is on record as “micromolar range”. Also, the 50% effective concentration (EC50) in the data set with HIV-1 (IIIB strain) (setting [3]) came out at 874 nM. This molecule also showed a half-maximal cytotoxic concentration (CC50) at 5 days in the data set “MT-4 cytotoxicity assay” of 6.24 µM.

On to `COc1cc(F)c(Oc2cc(Cl)nc(Nc3ccc(C#N)cc3)n2)c(F)c1` [Compound 27, 4-((4-chloro-6–(2,6-difluoro-4-methoxyphenoxy)pyrimidin-2-yl)amino)benzonitrile], for which the “SI (selectivity index)” value in the data set with HIV-1 (IIIB strain) is 847. Besides, the half-maximal effective concentration (EC50) in the data set on HIV-1 (IIIB strain) (setting [3]) came to 19 nM; in data set [1] it was 1640 nM; in data set [2], 413 nM. Further, in the data set “MT-4 cytotoxicity assay”, the half-maximal cytotoxic concentration (CC50) at 5 days came to 16.1 µM.

Regarding `O=C1Nc2ccc(Cl)cc2[C@@](C#CC2CC2)(C(F)(F)F)O1` [EFV, efavirenz, reference compound], in the data set “MT-4 cytotoxicity assay”, the CC50 at 5 days was 20.6 µM. Also, the values for the EC50 in data set [1] and in data set [2] were 5 nM and 101 nM, respectively.

Consider `COc1cc(F)c(C(=O)c2cc(N)nc(Nc3ccc(C#N)cc3)n2)c(F)c1` [Compound 13, 4-((4-amino-6–(2,6-difluoro-4-methoxybenzoyl)pyrimidin-2-yl)amino)benzonitrile], for which the “SI (selectivity index)” value with HIV-1 (IIIB strain) was 4900. In addition, the EC50 in the data set on HIV-1 (IIIB strain) (setting [3]) amounted to 4 nM; in data set [1], 797 nM; in data set [2], 226 nM. Moreover, the “anti-HIV activity in words” value in the data set with HIV-1 (IIIB strain) is “low nanomolar activities”. Further, in the data set “MT-4 cytotoxicity assay”, the half-maximal cytotoxic concentration (CC50) at 5 days is 19.6 µM.

For the molecule `COc1cc(F)c(Nc2cc(OC)nc(Nc3ccc(C#N)cc3)n2)c(F)c1` [Compound 33, 4-((4-((2,6-difluoro-4-methoxyphenyl)amino)-6-methoxypyrimidin-2-yl)amino)benzonitrile], in the data set on HIV-1 (IIIB strain), the “SI (selectivity index)” value is on record as 5571. The half-maximal effective concentration (EC50) in the data set on HIV-1 (IIIB strain) (setting [3]) was 7 nM. This molecule registered a CC50 at 5 days in “MT-4 cytotoxicity assay” of 39 µM.

As to `COc1cc(C(=O)c2c(F)cc(F)cc2F)nc(Nc2ccc(C#N)cc2)n1` [Compound 22, 4-((4-methoxy-6–(2,4,6-trifluorobenzoyl)pyrimidin-2-yl)amino)benzonitrile], in the data set on HIV-1 (IIIB strain), the “SI (selectivity index)” value is listed as 19.4. Besides, in the data set with HIV-1 (IIIB strain) (setting [3]), the half-maximal effective concentration (EC50) was 473 nM. The CC50 at 5 days in the data set “MT-4 cytotoxicity assay” was 9.16 µM.

Consider `COc1cc(F)c(Nc2cc(N)nc(Nc3ccc(C#N)cc3)n2)c(F)c1` [Compound 37, 4-((4-amino-6-((2,6-difluoro-4-methoxyphenyl)amino)pyrimidin-2-yl)amino)benzonitrile], for which, in the data set with HIV-1 (IIIB strain), the “SI (selectivity index)” value amounted to 5733. The results for the EC50 (with HIV-1 (IIIB strain) (setting [3]); in data set [1]; in data set [2]) were 3 nM, 437 nM and 62 nM, respectively. The molecule further came in with a cytotoxic concentration (CC50) at 5 days in “MT-4 cytotoxicity assay” of 17.2 µM.

For “4-((4-amino-6–(2,6-difluoro-4-methoxybenzoyl)pyrimidin-2-yl)amino)benzonitrile [Compound 15]”, the EC50 with HIV-1 (IIIB strain) (read-out: EC50 w.t., MT-4 cell line, HIV-1 IIIB wild type, n = 3) is 2200 nM. For the same molecule, in the data set with HIV-1 (IIIB strain), the “anti-HIV activity in words” value was “micromolar range”. The same molecule displayed a CC50 with MT-4 cells of 7.7 µM.

Consider `COc1cc(Oc2c(F)cc(F)cc2F)nc(Nc2ccc(C#N)cc2)n1` [Compound 32, 4-((4-methoxy-6–(2,4,6-trifluorophenoxy)pyrimidin-2-yl)amino)benzonitrile], for which, in the data set with HIV-1 (IIIB strain), the “SI (selectivity index)” value was determined as 926. Besides, the EC50 in the data set on HIV-1 (IIIB strain) (setting [3]) was determined as 54 nM; in data set [1] it was 7700 nM; in data set [2], 560 nM. The molecule further displayed a CC50 at 5 days in “MT-4 cytotoxicity assay” of 50 µM.

For `N#Cc1ccc(Nc2cc(C(=O)c3c(F)cc(F)cc3F)nc(N)n2)cc1` [Compound 16, 4-((2-amino-6–(2,4,6-trifluorobenzoyl)pyrimidin-4-yl)amino)benzonitrile], in the data set with HIV-1 (IIIB strain), the “SI (selectivity index)” value turned out to be 0.025 and the “anti-HIV activity in words” value is given as “micromolar range”. In addition, the concentration giving a half-maximal response (EC50) in the data set with HIV-1 (IIIB strain) (setting [3]) stood at 40000 nM. The molecule further gave a CC50 at 5 days in the data set “MT-4 cytotoxicity assay” of 0.981 µM.

As for `COc1cc(Nc2c(F)cc(F)cc2F)nc(Nc2ccc(C#N)cc2)n1` [Compound 34, 4-((4-methoxy-6-((2,4,6-trifluorophenyl)amino)pyrimidin-2-yl)amino)benzonitrile], in the data set with HIV-1 (IIIB strain), the “SI (selectivity index)” value amounted to 454. In addition, the EC50 in the data set on HIV-1 (IIIB strain) (setting [3]) was 22 nM; in data set [1], 2020 nM; in data set [2], 1210 nM. In the data set “MT-4 cytotoxicity assay”, this molecule registered a CC50 at 5 days of 9.99 µM.

As for `N#Cc1ccc(Nc2nc(Cl)cc(Nc3c(F)cc(F)cc3F)n2)cc1` [Compound 30, 4-((4-chloro-6-((2,4,6-trifluorophenyl)amino)pyrimidin-2-yl)amino)benzonitrile], the “SI (selectivity index)” value with HIV-1 (IIIB strain) is reported as 378. Also, the EC50 was found to be 27 nM with HIV-1 (IIIB strain) (setting [3]), 2000 nM in data set [1] and 1020 nM in data set [2]. In the data set “MT-4 cytotoxicity assay”, this molecule returned a CC50 at 5 days of 10.2 µM.

In the case of `N#Cc1ccc(Nc2nc(N)cc(C(=O)c3c(F)cc(F)cc3F)n2)cc1` [Compound 14, 4-((4-amino-6–(2,4,6-trifluorobenzoyl)pyrimidin-2-yl)amino)benzonitrile], the “SI (selectivity index)” value in the data set with HIV-1 (IIIB strain) is reported as 935. The EC50 in the data set on HIV-1 (IIIB strain) (setting [3]) came out at 26 nM; in data set [1], 3900 nM; in data set [2], 1700 nM. Besides, the “anti-HIV activity in words” value in the data set with HIV-1 (IIIB strain) is “low nanomolar activities”. Besides, the 50% cytotoxic concentration (CC50) at 5 days in the data set “MT-4 cytotoxicity assay” turned out to be 24.3 µM.

For the molecule `Cc1cc(C(=O)c2c(F)cc(F)cc2F)nc(Nc2ccc(C#N)cc2)n1` [Compound 18, 4-((4-methyl-6–(2,4,6-trifluorobenzoyl)pyrimidin-2-yl)amino)benzonitrile], the 50% effective concentration (EC50) in the data set on HIV-1 (IIIB strain) (setting [3]) was 160 nM. Besides, half-maximal cytotoxicity in “MT-4 cytotoxicity assay” (CC50 at 5 days) was put at 57.1 µM.

The record behind these values is PMC6376552 (Antiviral Chemistry & Chemotherapy, 2019).
